NPY2 pot ag: potentiators or agonists of human neuropeptide Y receptor Y2 | P49146 | cells expressing NPY-Y2, potentiator/agonist read-out | activation, % at 3.6 µM | actives 0.45% (n = 220,000) | AID 1359; in the data active = activation above about 27%;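 note: cells stimulated with NPY near EC25 plus isoproterenol at EC100; 0% = vehicle plus submaximal agonist and 100% = vehicle plus saturating agonist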
NPY-Y1 antag: blocks the human neuropeptide Y Y1 receptor; actives 1% (n = 200,000); P25929; inhibition, % at 3.6 µM; HEK293-CNG Y1 cells, membrane potential fluorescence; NPY at EC95, then isoproterenol;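 active = inhibition above the campaign mean inhibition of all tested compounds plus 3 SD, cut at about 20% in these data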;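 note: 0% = DMSO wells given NPY plus isoproterenol and 100% = isoproterenol alone without NPY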
Target sequence (P25929 whole entry, looked up): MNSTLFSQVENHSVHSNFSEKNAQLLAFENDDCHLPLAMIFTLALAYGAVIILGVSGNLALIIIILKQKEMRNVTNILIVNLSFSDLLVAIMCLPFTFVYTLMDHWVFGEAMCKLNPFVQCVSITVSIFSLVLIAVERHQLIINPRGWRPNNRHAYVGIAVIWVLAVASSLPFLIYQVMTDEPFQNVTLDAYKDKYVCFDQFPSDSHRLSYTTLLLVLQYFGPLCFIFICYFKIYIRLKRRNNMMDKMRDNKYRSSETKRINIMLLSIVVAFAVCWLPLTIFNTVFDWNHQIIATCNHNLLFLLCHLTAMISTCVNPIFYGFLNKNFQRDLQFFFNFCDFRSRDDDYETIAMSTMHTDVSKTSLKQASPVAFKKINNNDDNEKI
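Material: Y1- and CNG-channel-expressing HEK293 cells / Probe or stimulus: NPY 25 nM then isoproterenol 1 µM plus Ro 20-1724 25 µM / Doses: 3.6 µM single dose, DMSO 0.4% / Schedule: compound incubation 1 h at room temperature, readout 45 min post-stimulation / Signal: membrane potential fluorescence / Benchmarks: isoproterenol-only wells as full block versus NPY-plus-isoproterenol wells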
WT yeast gro inh: growth inhibition of WT yeast, mitochondrial fusion screen; actives 2.1% (n = 190,000); mitochondrial fusion phenotypic screen, WT strain; inhibition, % at 10 µM; AID 1362; in the data active = inhibition above about 58%; tested in S. cerevisiae
NPY1 pot ag: potentiators or agonists of human neuropeptide Y receptor Y1; P25929; NPY-Y1 expressing cells, potentiator/agonist activation; activation, % at 3.6 µM; actives 0.37% (n = 220,000); in the data active = activation above about 33%, passing the limit was not always enough;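 note: cells stimulated with NPY at EC10 then isoproterenol at EC100; 0% = low agonist plus stimulus and 100% = saturating agonist plus stimulus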
NPY Y2 blocker: blocks the human neuropeptide Y Y2 receptor | inhibition, % at 2.7 µM | actives 0.99% (n = 140,000) | NPY-Y2 expressing cells, antagonist mode; in the data active = inhibition above about 17%;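 note: 0% = vehicle with agonist challenge and 100% = reference antagonist with challenge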
RAM inhibit: blocks the yeast RAM network | actives 1.8% (n = 190,000) | inhibition, % at 50 µM | S. cerevisiae dse1pr::URA3 reporter, 5-FOA growth OD615, 2 d; analog-sensitive cbk1-as2 kinase mutant strain;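 active = inhibition above a set limit, 3 SD over mean compound inhibition, cut at about 8.4% in these data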;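 note: 0% = DMSO-only wells with no growth and 100% = 10 µM 1-NA-PP1 full growth; inhibition rescues growth on 5-FOA so higher OD means more RAM inhibition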
Numbers without * were called inactive; · = no result given. This is a sample that favours compounds with a hit; in the whole collection about 4.9% have one here.

SMILES	NPY2 pot ag	NPY-Y1 antag	WT yeast gro inh	NPY1 pot ag	NPY Y2 blocker	RAM inhibit
Clc1ccc(C2=Nn3c(nnc3-c3cccnc3)SC2)s1	10.7	1.0	-1.3	25.6	1.0	1.5
C/C(Cl)=C\CNC(C)c1ccccc1 (configuration not stated)	-0.7	-3.0	-11.2	3.9	1.1	2.9
O=C(O)CCCCCn1c(SCC(=O)Nc2ccc(F)cc2)nc2ccsc2c1=O	5.7	-0.6	-2.1	-5.8	·	6.5
CCOc1ccc(-n2c(SCC(=O)c3c(N)n(C)c(=O)n(C)c3=O)nnc2-c2cccnc2)cc1	14.4	2.1	4.9	-4.0	4.6	9.1*
COc1ccc(S(=O)(=O)Oc2ccc3ccccc3c2)cc1	11.7	1.0	60.4*	-16.6	4.3	-0.1
CCCCOc1ccc(N(CC(=O)NCC2CCCO2)C(=O)CCC(=O)Nc2nccs2)cc1 (configuration not stated)	-3.7	0.5	0.1	4.2	·	3.7
O=C(CNC(=S)N(Cc1ccccc1)Cc1ccccc1F)NCc1ccccc1	-1.0	-2.7	74.6*	5.6	·	7.4
Cc1ccc(NC(=O)CSc2nc3c(cc2C#N)C(=O)CCC3)cc1S(=O)(=O)N(C)C	2.7	-6.1	-10.8	-2.8	1.7	8.5*
Cc1ccc(N2CCN(/N=C/C=C/c3ccccc3)CC2)cc1	3.7	1.2	1.4	3.6	5.3	3.0
O=C(CCCCn1c(=O)[nH]c2ccsc2c1=O)NCC1CCCO1 (configuration not stated)	3.2	0.6	-4.0	5.0	-0.5	1.8
N#Cc1c(-c2ccco2)cc(C2CC2)nc1SCC(=O)c1ccccc1	-7.2	5.8	-10.7	-6.6	3.6	8.7*
COC(=O)[C@@]1(Cc2ccc(F)cc2)[C@H]2c3cc(C(=O)N(C)C)n(CCc4ccc(OC)c(Br)c4)c3C[C@H]2CN1C(=O)c1ccccc1	-5.5	0.4	40.1	4.0	9.4	8.7*
Fc1ccc(NC(=S)NC2CCN(Cc3ccccc3)CC2)cc1	9.3	-5.2	4.6	17.2	·	1.0
COc1ccc(-c2cc(C(=O)N3CCN(c4ncccn4)CC3)c3ccccc3n2)c(OC)c1	4.1	7.3	59.1*	-15.4	1.0	0.6
CC1CCc2c(sc(NC(=O)COC(=O)C3CCCO3)c2C#N)C1 (configuration not stated)	-7.5	2.5	19.3	-6.5	·	2.8
COc1cccc(CN2CCN(Cc3cc4ccccc4[nH]3)CC2CCO)c1 (configuration not stated)	10.3	·	·	-4.6	·	·
CCCCCCc1cc2cc(C(N)=O)c(=N)oc2cc1O	10.2	-2.7	81.8*	16.1	0.3	2.2
Cc1nc(C(=O)N2CCc3c([nH]c4ccccc34)C2c2cc(F)ccc2F)cs1 (configuration not stated)	1.0	-2.5	75.3*	-2.2	·	3.3
C=CCn1c(SCC(N)=O)nc(C)cc1=O	-11.1	2.7	60.9*	24.1	-0.5	-0.7
Cc1ccc(CSc2nnc(-c3ccc(S(=O)(=O)N4CCCC4)cc3)o2)cc1	-8.4	4.7	2.7	-27.2	1.5	10.2*
O=C(O)C1C2CCC(O2)C1C(=O)Nc1cccc(F)c1 (configuration not stated)	12.8	4.4	11.8	-2.8	-0.1	0.3
O=C(c1ccc(CSc2ccccc2)cc1)N1CCN(c2ccccc2)CC1	-6.9	8.8	70.1*	-26.0	·	7.1
Cc1cc(C(=O)OCC(=O)N2c3ccccc3CC2C)c(C)o1 (configuration not stated)	5.7	-8.3	-12.9	-16.6	0.2	0.0
O=C1C(Cl)=C(N2CCCCC2)C(=O)C(Cl)=C1c1cnc(N2CCCCC2)s1	13.8	-0.2	7.7	-0.3	-2.7	9.5*
C=CCN(CC=C)S(=O)(=O)c1ccc(NC(=S)NC(=O)c2ccco2)cc1	-4.9	-4.0	2.9	4.3	5.0	3.5
COc1cc(S(=O)(=O)NCc2ccc3c(c2)OCO3)ccc1Cl	-6.6	7.8	5.8	-10.2	7.4	1.7
CCCCOC(=O)c1cc(C)nc2ccc(Br)cc12	31.1*	7.4	-8.3	100.9*	4.2	-0.3
CCSc1cc(N2CCOCC2)nc(-c2ccc(Cl)cc2)n1	2.2	-3.7	-1.5	8.7	1.9	10.9*
CCOC(=O)c1ccc2nc(NC(C)=O)sc2c1	3.0	5.7	-6.6	27.0	·	1.5
CCOC(=O)CSc1ccc(S(=O)(=O)N2CCC(C)CC2)cc1[N+](=O)[O-]	5.1	7.6	5.7	15.4	-1.9	10.6*
